The nature of series [1]: Cytotoxicity against MDCK cells assessed as cell viability after 48 hrs by MTT assay. The series is classed as cell-based, Canis lupus familiaris. The settings on record: dog. The procedure, abridged:
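Uninfected MDCK cells were exposed to various compound concentrations for 48 h. MTT was added from a 5 mg/mL stock for 4 h at 37 °C, stopped with DMSO, and read at 490 nm. CC50 was calculated by the Reed–Muench method, as the mean of 2–3 determinations.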
On the technique in general: Tetrazolium dyes change colour on reduction, which living cells bring about.

Series [2] deals with Influenza A virus. In words: Antiviral activity against amantadine-sensitive Influenza A virus A/HK/68 (H3N2) expressing wild type M2 ion channel infected in MDCK cells assessed as cell viability after 48 hrs by MTT assay. In kind it is functional, organism-based, Influenza A virus (A/Hong Kong/1/1968(H3N2)). The gist of the method:
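Infected MDCK cells were given compound for 48 h, and the CPE-based result was confirmed by MTT viability. MTT was added from a 5 mg/mL stock for 4 h at 37 °C, stopped with DMSO, and read as absorbance at 490 nm. The 50% effective concentration was calculated by the Reed–Muench method, as the mean of 2–3 determinations.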

In series [3] the test system is Influenza A virus. Nature of the series: Antiviral activity against amantadine-sensitive Influenza A virus A/HK/68 (H3N2) expressing wild type M2 ion channel infected in MDCK cells assessed as protection against virus induced cytopathic effect after 48 hrs by microscopic analysis. In kind it is functional, organism-based, Influenza A virus (A/Hong Kong/1/1968(H3N2)). The procedure, abridged: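 MDCK cells were grown 24 h to a confluent monolayer and rinsed twice. They were infected with 100 TCID50 virus for 2 h at 37 °C in 5% CO2, and the inoculum was removed. Serial two-fold compound dilutions in DMEM with 1.5 µg/mL trypsin were added for 48 h at 34 °C in 5% CO2. CPE percentage was scored microscopically. IC50 came from non-linear regression, as the mean of 2–3 determinations.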
For orientation: Protection from cytopathic effect is a common read-out in antiviral testing.

The target in series [4] is Matrix protein 2 (Influenza A virus (A/Udorn/307/1972(H3N2))) (UniProt P0DOF8). In words: Inhibition of Influenza A virus wild type M2 ion channel expressed in Xenopus oocytes at 100 uM after 2 mins by two-electrode voltage clamp assay. In kind it is cell-based. The gist of the method: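 A/M2 channel (S31N for line 7, wild type for line 9) was expressed in Xenopus oocytes and recorded by two-electrode voltage clamp. Compound was applied at 100 µM, and the percentage inhibition of channel current was taken after 2 min. Values are mean ± SD.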
For orientation: Two-electrode voltage clamp is typically applied to oocytes expressing channels or transporters.

Series [5] shares this target. In words: Inhibition of Influenza A virus wild type M2 ion channel expressed in 293Trex cells at 100 uM after 2 mins by patch clamp assay. The series is classed as cell-based.
Where [6] appears, read: Influenza A virus, MDCK, 48 h, read-out: IC50.

Experimental findings from ChEMBL document CHEMBL3763156, “Imidazole-based pinanamine derivatives: Discovery of dual inhibitors of the wild-type and drug-resistant mutant of the influenza A virus” (Eur J Med Chem, 2016) are described below.

The structures appear in SMILES notation.

As a reminder, the CC50 is the concentration giving 50% cytotoxicity. What is called IC50 is the concentration that gives 50% inhibition. As to `CC(C)Cc1ncc(CN[C@@H]2C[C@@H]3C[C@H]([C@H]2C)C3(C)C)[nH]1`, in series [1], the CC50 at 48 h is 74.8 µM. The values for the 50% inhibitory concentration (IC50) in series [2] and in series [3] (setting [6]) were 15.2 µM and 8.7 µM, respectively.
Regarding `Cc1ncc(CN[C@@H]2C[C@@H]3C[C@H]([C@H]2C)C3(C)C)[nH]1`, the cytotoxic concentration (CC50) at 48 h in series [1] was 202 µM. The half-inhibitory concentration (IC50) entry in series [3] (mdck) is given as “Not Active”.
With `CCCc1nc(C(C)C)[nH]c1CN[C@@H]1C[C@@H]2C[C@H]([C@H]1C)C2(C)C`, the CC50 at 48 h in series [1] is 156 µM. Besides, the 50% inhibitory concentration (IC50) in series [2] is 13.5 µM; in series [3] (setting [6]), 10.2 µM.
On the same counts, the results for `C[C@@H]1[C@H]2C[C@@H](C[C@H]1NCc1[nH]cnc1C(C)(C)C)C2(C)C` are 72.3 µM, 12.9 µM and 8.3 µM.
Turning to `CCc1ncc(CN[C@@H]2C[C@@H]3C[C@H]([C@H]2C)C3(C)C)[nH]1`, the CC50 at 48 h in series [1] came to 137 µM. In addition, the half-maximal inhibitory concentration (IC50) result in series [3] (mdck) is “Not Active”.
One may read the inhibition as how much of the control response was suppressed. The low end stands for little suppression, the high end for strong suppression. Regarding `CCCc1nc[nH]c1CN[C@@H]1C[C@@H]2C[C@H]([C@H]1C)C2(C)C`, the CC50 at 48 h in series [1] was 200 µM. For the same molecule, the results for the IC50 in series [2] and in series [3] (setting [6]) were 3.3 µM and 2.5 µM, respectively. The same molecule came in with an inhibition in series [4] of 97.9%.
For the molecule `CCCc1nc(-c2ccccc2)[nH]c1CN[C@@H]1C[C@@H]2C[C@H]([C@H]1C)C2(C)C`, the cytotoxic concentration (CC50) at 48 h in series [1] came to 143 µM. Further, the results for the IC50 in series [2] and in series [3] (setting [6]) were 15.2 µM and 13.5 µM, respectively.
In the case of `C[C@@H]1[C@H]2C[C@@H](C[C@H]1NCc1cnc(C3CC3)[nH]1)C2(C)C`, the cytotoxic concentration (CC50) at 48 h in series [1] was 94.5 µM. Besides, the half-inhibitory concentration (IC50) result in series [3] (mdck) was “Not Active”.
In the case of `CCCCc1ncc(CN[C@@H]2C[C@@H]3C[C@H]([C@H]2C)C3(C)C)[nH]1`, in series [1], the CC50 at 48 h is 70.4 µM. In series [3] (mdck), the concentration for half-maximal inhibition (IC50) entry is on record as “Not Active”.
Turning to `Cc1nc[nH]c1CN[C@@H]1C[C@@H]2C[C@H]([C@H]1C)C2(C)C`, the 50% cytotoxic concentration (CC50) at 48 h in series [1] worked out at 252 µM. This molecule also came in with an inhibition in series [5] of 95.8%. The IC50 in series [3] (setting [6]) came to 3.2 µM.
As to `C[C@@H]1[C@H]2C[C@@H](C[C@H]1NCc1cncn1C)C2(C)C`, the 50% inhibitory concentration (IC50) in series [3] (setting [6]) was 12 µM.
Take `CC(C)c1ncc(CN[C@@H]2C[C@@H]3C[C@H]([C@H]2C)C3(C)C)[nH]1`: the cytotoxic concentration (CC50) at 48 h in series [1] was found to be 114 µM. Moreover, in series [3] (mdck), the IC50 result is “Not Active”.
Turning to `CCCc1nc(C2CC2)[nH]c1CN[C@@H]1C[C@@H]2C[C@H]([C@H]1C)C2(C)C`, the CC50 at 48 h in series [1] turned out to be 112 µM. The IC50 in series [2] turned out to be 10.8 µM; in series [3] (setting [6]), 6.9 µM.
Turning to `CCc1nc(C)c(CN[C@@H]2C[C@@H]3C[C@H]([C@H]2C)C3(C)C)[nH]1`, the CC50 at 48 h in series [1] was determined as 136 µM. The IC50 in series [2] was 4.5 µM; in series [3] (setting [6]), 4.1 µM. In series [4], the inhibition amounted to 91.7%.
For the molecule `Cc1nc(C2CC2)[nH]c1CN[C@@H]1C[C@@H]2C[C@H]([C@H]1C)C2(C)C`, the cytotoxic concentration (CC50) at 48 h in series [1] stood at 74.9 µM. The figures for the IC50 in series [2] and in series [3] (setting [6]) were 21.2 µM and 15.3 µM, respectively.
For the molecule `C[C@@H]1[C@H]2C[C@@H](C[C@H]1NCc1cnc(C3CCCC3)[nH]1)C2(C)C`, the CC50 at 48 h in series [1] was 37.2 µM. Besides, the IC50 result in series [3] (mdck) was “Not Active”.
Consider `C[C@@H]1[C@H]2C[C@@H](C[C@H]1NCc1[nH]cnc1-c1ccccc1)C2(C)C`, for which the CC50 at 48 h in series [1] is 39.7 µM. The IC50 entry in series [3] (mdck) is “Not Active”.
With `C[C@@H]1[C@H]2C[C@@H](C[C@H]1NCc1cnc(C(C)(C)C)[nH]1)C2(C)C`, the CC50 at 48 h in series [1] was found to be 107 µM. Also, the IC50 was determined as 12.4 µM in series [2] and 8.8 µM in series [3] (setting [6]).
With `C[C@@H]1[C@H]2C[C@@H](C[C@H]1NCc1cnc(-c3cccs3)[nH]1)C2(C)C`, in series [1], the CC50 at 48 h came to 75.6 µM. In addition, in series [3] (mdck), the IC50 result was “Not Active”.
Consider `C[C@@H]1[C@H]2C[C@@H](C[C@H]1NCc1[nH]cnc1C1CC1)C2(C)C`, for which the CC50 at 48 h in series [1] was found to be 162 µM. Moreover, the IC50 in series [2] was determined as 3.8 µM; in series [3] (setting [6]) it was 3.4 µM.
On to `CCc1nc[nH]c1CN[C@@H]1C[C@@H]2C[C@H]([C@H]1C)C2(C)C`, for which, in series [1], the 50% cytotoxic concentration (CC50) at 48 h was 180 µM. Moreover, the half-inhibitory concentration (IC50) in series [2] turned out to be 6.7 µM; in series [3] (setting [6]), 5.8 µM.
As to `Cc1nc(C(C)C)[nH]c1CN[C@@H]1C[C@@H]2C[C@H]([C@H]1C)C2(C)C`, the CC50 at 48 h in series [1] stood at 73.1 µM. In addition, the half-inhibitory concentration (IC50) entry in series [3] (mdck) is “Not Active”.
As to `C[C@@H]1[C@H]2C[C@@H](C[C@H]1NCc1cnc(C3CCCCC3)[nH]1)C2(C)C`, the CC50 at 48 h in series [1] is 33.5 µM. In addition, the 50% inhibitory concentration (IC50) entry in series [3] (mdck) is listed as “Not Active”.
On to `C[C@@H]1[C@H]2C[C@@H](C[C@H]1NCc1cnc(-c3ccccc3)[nH]1)C2(C)C`, for which the cytotoxic concentration (CC50) at 48 h in series [1] is 79.9 µM. The 50% inhibitory concentration (IC50) in series [2] came to 10.7 µM; in series [3] (setting [6]) it was 7.6 µM.
